TNAP inh noacc: inhibitors of human TNAP without phosphate acceptor | inhibition, % at 20 µM | 0.26% of 200,000 active | P05186 | purified TNAP, CDP-star luminescence, 30 min;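 active = tissue-nonspecific alkaline phosphatase inhibition above about 50% at 20 µM in the single-dose screen, limit read from the data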;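 note: 0% = DMSO negative control and 100% = EDTA positive control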
Target sequence (P05186 whole entry, looked up): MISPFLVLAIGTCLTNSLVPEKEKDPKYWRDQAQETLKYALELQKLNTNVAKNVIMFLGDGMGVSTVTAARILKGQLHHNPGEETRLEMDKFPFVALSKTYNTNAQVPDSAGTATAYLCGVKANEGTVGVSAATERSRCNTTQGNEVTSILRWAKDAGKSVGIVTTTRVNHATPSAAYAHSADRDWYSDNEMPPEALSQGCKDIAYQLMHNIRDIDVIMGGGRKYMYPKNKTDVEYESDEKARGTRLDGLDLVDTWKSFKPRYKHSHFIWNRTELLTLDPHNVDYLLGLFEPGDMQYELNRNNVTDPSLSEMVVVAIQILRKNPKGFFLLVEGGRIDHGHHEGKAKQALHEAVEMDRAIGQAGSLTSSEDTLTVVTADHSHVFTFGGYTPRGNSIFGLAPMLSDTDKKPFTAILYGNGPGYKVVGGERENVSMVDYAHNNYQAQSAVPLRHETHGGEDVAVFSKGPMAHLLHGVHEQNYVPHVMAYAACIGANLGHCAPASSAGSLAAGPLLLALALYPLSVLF
TNAP act hi DEA: increases human TNAP activity under high phosphate acceptor concentration; purified TNAP, CDP-star luminescence, 1 M DEA, 30 min; hits give high values; 0 = EDTA background, 1 = DMSO-only activity; activation factor at 20 µM; 200,000 tested, under 10 active; AID 1136;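 active = activation factor at least 2 at 20 µM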
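Assay system: human TNAP; Input: enzyme diluted 1/800 final; Reagent: CDP-star luminogenic substrate at 100 µM final; Timing: 30 min, room temperature; Signal: luminescence; Evaluation: TNAP activation factor scaled between EDTA and DMSO control wells.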
PMI activator: phosphomannose isomerase (human) activation. AID 1214. purified human PMI, coupled resazurin fluorescence, 20 min; hits give high values; 1 = vehicle control, 0 substrate-free wells. 0.005% of 190,000 active. activation factor at 20 µM;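 active = activation factor of 2 or more at 20 µM, relative to plate controls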
PMI act hi M6P: PMI (human) activation, high substrate. P34949. coupled PMI enzyme assay, resazurin fluorescence, 20 min; hits give high values; 1 = untreated enzyme, 0 = substrate-free blank. activation factor at 20 µM. 0.34% of 190,000 active. AID 1216;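 active = activation factor of 2 or more at 20 µM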
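assay system = human phosphomannose isomerase with PGI, G6PDH, diaphorase coupling enzymes | quantity = 15 ng/mL PMI | incubation = enzyme reaction with compound 20 min at room temperature | medium = HEPES pH 7.4 buffer with MgCl2 and Tween-20 | compound dosing = one concentration, 20 µM, in 1% DMSO | measured by = Diaphorase-driven resazurin-to-resorufin fluorescence, excitation 544, emission 590 nm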
TNAP inh hiacc: blocks human TNAP under high phosphate acceptor concentration; AID 1135; purified TNAP, CDP-star luminescence, 1 M DEA; 0.03% of 200,000 active; inhibition, % at 20 µM;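 active = over 50% inhibition of tissue-nonspecific alkaline phosphatase at 20 µM in the single-dose screen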;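 note: plate controls were DMSO wells for no effect and EDTA-quenched wells as full inhibition for full effect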
* hit, by the source's call; i = inactive; . = no result shown. Compounds with a hit are over-represented: about 0.62% of the library has one in this group of screens.

SMILES	TNAP inh noacc	TNAP act hi DEA	PMI activator	PMI act hi M6P	TNAP inh hiacc
C/C(=N\N=C\c1ccc(N(C)C)cc1)c1cccc([N+](=O)[O-])c1	-11.8	1	1.6	2.3*	2.9
NS(=O)(=O)c1cccc(NC(=O)CSc2nc3ccc(Cl)cc3[nH]2)c1	66.9*	0.9	0.9	0.7	8.9
CCC(C)N1CCNCC1 (configuration not stated)	1.0	1	1	1.1	-1.3
O=C1CNC(=O)N1CC(O)Cn1c2ccccc2c2ccccc21 (configuration not stated)	-20.2	1.1	0.9	1	-5.4
COc1ccc(-c2nc(=S)c3c([nH]2)Oc2ccc(C)cc2C3)cc1O	-9.0	1.1	1.8	2.1*	-8.7
CCCN(CCC)CCNC(=S)Nc1ccc2nc3n(c(=O)c2c1)CCCCC3	-8.7	1	1	0.9	-4.7
CC1(C)CC(=O)c2c(Cc3ccccc3)n[nH]c2C1	88.2*	1	1	1	-1.6
COc1cc(/C=C2/SC(=S)N(CC3CCCO3)C2=O)ccc1O (configuration not stated)	36.2	0.4	0.8	0.8	55.8*
O=C(CSc1nc(-c2ccccc2)nn1C(=O)c1ccccc1)Nc1cccc([N+](=O)[O-])c1	54.0*	1	0.9	0.9	0.7
c1ccc(OCCN2CCN(Cc3nc(-c4ccc5c(c4)OCO5)no3)CC2)cc1	-13.9	1	1	1	-2.2
O=C(N/N=C/C=C/c1ccccc1[N+](=O)[O-])c1cc(-c2ccccc2)n[nH]1	64.0*	0.9	0.8	0.7	6.8
O=C(O)c1[nH]nc2c1COc1ccccc1-2	91.3*	1	1	1.1	0.1
Nc1ncnc2nc(Sc3ccc(Cl)cc3)[nH]c12	14.6	1	0.9	1	-4.0
CC(C)(C)NC(=O)CSCc1ccc(Br)cc1	-6.6	1.1	1.1	1	-5.0
CC1COC(C)(CC(=O)NN2C(=O)c3ccccc3C2=O)O1 (configuration not stated)	-4.6	1	.	.	-2.2
Cc1ccc(-c2nc(N=Nc3ccc(O)cc3)n[nH]2)cc1	68.5*	0.7	1.1	1	33.3
CCCCc1n[nH]c(=S)n1Cc1ccc(Cl)cc1	-59.1	1	1	1	-0.5
CN(CC(=O)Nc1ccc(S(=O)(=O)N2CCCC2)cc1)CC(=O)Nc1cccc(F)c1	-9.5	1	1	1	0.4
COc1ccc(Cc2nnc(N=Nc3c(O)[nH]c4ccc(Br)cc34)[nH]c2=O)cc1	52.8*	0.6	0.8	0.7	40.7
O=S(=O)(c1ccc(N=C2NN=C(c3cc(F)ccc3F)CS2)cc1)N1CCOCC1	-10.5	1	1.7	2.3*	0.5
c1ccc(-c2nc(-c3ccccn3)no2)cc1	-3.9	1	1.1	1	0.5
CCCC1Nc2ccc(C(=O)O)cc2C2C=CCC12 (configuration not stated)	-4.9	1.1	1.6	2*	-5.8
Cc1ccc(NS(=O)(=O)c2cc([N+](=O)[O-])ccc2NNC(=S)Nc2cccc(Cl)c2)c(C)c1	39.6	0.4	0.7	0.9	57.8*
COc1ccc(Nc2nc(N)nc(CSc3n[nH]c(-c4ccccc4)n3)n2)cc1	81.2*	1	1	1	-4.5
CSc1ccccc1NC(=O)c1cc(-c2cccnc2)nc2ccc(Br)cc12	-0.8	1	1	1	-2.4
SMILES	TNAP inh noacc	TNAP act hi DEA	PMI activator	PMI act hi M6P	TNAP inh hiacc
COc1cc2c(cc1OC)CN(Cc1cc(=O)oc3cc(C)c(Cl)cc13)CC2	3.3	1.1	1.7	2.3*	-5.3
NS(=O)(=O)c1ccc(CCNC(=O)c2ccc(C#CC3(O)CCCCC3)cc2)cc1	-8.1	1	0.9	0.9	-2.4
COc1ccc(C2=NN(c3ccccc3)C(=O)/C2=C\c2ccc(O)c(OC)c2)cc1	50.1*	0.6	0.9	0.7	40.8
CCSc1oc(-c2ccco2)nc1S(=O)(=O)c1ccc(F)cc1	-6.9	1	1.2	1.6	-4.8
O=C(c1ccc([N+](=O)[O-])c(CS(=O)(=O)c2ccc(Cl)cc2)c1)N1CCCC1	-4.9	1	1.2	1.1	1.7
COCCCNC(=O)COc1ccc(S(=O)(=O)NCc2ccccc2)cc1Cl	-9.0	1	1.1	1.1	-4.0
CC[n+]1ccccc1/C=C/c1ccc(N(C)C)cc1	8.5	0.7	0.7	1	26.7
CC1CCC2(CC1)NC(=S)N(c1ccccc1)N2 (configuration not stated)	2.4	1.1	1.9	2.2*	-5.3
O=C(c1ccc2snnc2c1)N1CCSCC1	-10.7	1	1.8	2.6*	-4.2

Source: PubChem BioAssay (Sanford-Burnham Center for Chemical Genomics)
